Columns and labels:
U-251 = assay: Growth inhibition of human U251 cells after 48 hrs by sulforhodamine B assay; format: functional; details: U-251, 48 h
How it was run: (§1)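 Tumour lines from NCI and Vero from the Rio de Janeiro Cell Bank, grown in RPMI 1640 with 5% fetal bovine serum, with penicillin:streptomycin added to experimental cultures. Each compound was tested at four 10-fold dilutions; sulforhodamine B staining at time zero and 48 h. Proliferation was calculated against T0 and drug-free controls, and GI50 came from sigmoidal regression of the concentration-response curves. Representative experiment in triplicate.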

[1] = Growth inhibition of human UACC62 cells after 48 hrs by sulforhodamine B assay; format: functional; details: UACC-62, 48 h; how it was run: as §1
MCF7 = assay: Growth inhibition of human MCF7 cells after 48 hrs by sulforhodamine B assay; format: functional; details: MCF7, 48 h; how it was run: as §1
[2] = Growth inhibition of human NCI-ADR-RES cells after 48 hrs by sulforhodamine B assay; format: functional; how it was run: as §1
NCI-H460 = assay: Growth inhibition of human NCI-H460 cells after 48 hrs by sulforhodamine B assay; format: functional; details: NCI-H460, 48 h; how it was run: as §1
786-0 = assay: Growth inhibition of human 786-0 cells after 48 hrs by sulforhodamine B assay; format: functional; details: 786-0, 48 h; how it was run: as §1
PC-3 = assay: Growth inhibition of human PC3 cells after 48 hrs by sulforhodamine B assay; format: functional; details: PC-3, 48 h; how it was run: as §1
[3] = Growth inhibition of human OVCAR3 cells after 48 hrs by sulforhodamine B assay; format: functional; details: OVCAR-3, 48 h; how it was run: as §1
HT-29 = assay: Growth inhibition of human HT-29 cells after 48 hrs by sulforhodamine B assay; format: functional; details: HT-29, 48 h; how it was run: as §1
K562 = assay: Growth inhibition of human K562 cells after 48 hrs by sulforhodamine B assay; format: functional; details: K562, 48 h; how it was run: as §1
[4] = (§2) Growth inhibition of African green monkey Vero cells after 48 hrs by sulforhodamine B assay; format: cell-based; details: chlorocebus sabaeus, Vero cells; how it was run: as §1
Vero = assay: as §2; format: cell-based; details: chlorocebus sabaeus, vero, 48 h; how it was run: as §1

Row | Compound | GI50 (U-251) [µM] | GI50 (MCF7) [µM] | GI50 (NCI-H460) [µM] | GI50 (786-0) [µM] | GI50 (PC-3) [µM] | GI50 (HT-29) [µM] | GI50 (K562) [µM] | TGI (U-251) [µM] | TGI (MCF7) [µM] | GI50 [2] [µM] | TGI [2] [µM] | TGI (NCI-H460) [µM] | TGI (786-0) [µM] | TGI (PC-3) [µM] | GI50 [3] [µM] | TGI [3] [µM] | TGI (HT-29) [µM] | TGI (K562) [µM] | GI50 at 48 h [4] [µM] | TGI (Vero) [µM] | further results
1 | C=C(C)[C@H]1CC=C(C)CC1 [D-LIMONENE] | > 100 | > 100 | > 100 | > 100 | > 100 | > 100 | 23.9 | > 100 | > 100 | > 100 | > 100 | > 100 | > 100 | > 100 | > 100 | > 100 | > 100 | > 100 | > 100 | > 100 | 
2 | CC1=CC[C@H](C(C)(C)NC(=S)N/N=C/c2ccc(C)cc2)CC1 | 89.2 | 15.2 | 75.7 | 87.2 | < 0.04 | 20.2 | 1.6 | > 100 | 93.6 | 78.5 | > 100 | > 100 | > 100 | 0.9 | 67.2 | > 100 | 94.5 | 56.8 | 81.4 | > 100 | GI50 [1]: 75.9 µM; TGI [1]: > 100 µM
3 | COc1ccc(/C(C)=N/NC(=S)NC(C)(C)[C@H]2CC=C(C)CC2)cc1 | 43.4 | 5 | 90.6 | > 100 | 83.6 | 18.7 | 54 | > 100 | > 100 | > 100 | > 100 | > 100 | > 100 | > 100 | 74.9 | > 100 | > 100 | > 100 | > 100 | > 100 | GI50 [1]: 95.3 µM; TGI [1]: > 100 µM
4 | CC1=CC[C@H](C(C)(C)NC(=S)N/N=C/c2ccccc2Cl)CC1 | 80.6 | 11 | 64.5 | 85.5 | 0.05 | 71.3 | 5.6 | > 100 | 98.3 | 75 | > 100 | 81 | > 100 | 0.7 | 15.1 | 83.6 | > 100 | 66.2 | 74.6 | > 100 | GI50 [1]: 19.3 µM; TGI [1]: 98 µM
5 | CC1=CC[C@H](C(C)(C)NC(=S)N/N=C(\C)c2ccccc2)CC1 | > 100 | 20.7 | > 100 | > 100 | > 100 | 29.5 | > 100 | > 100 | > 100 | > 100 | > 100 | > 100 | > 100 | > 100 | > 100 | > 100 | > 100 | > 100 | > 100 | > 100 | GI50 [1]: > 100 µM; TGI [1]: > 100 µM

The next molecules have a lower GI50 (U-251) than those just listed; values first:

Row | GI50 (U-251) [µM] | GI50 (MCF7) [µM] | GI50 (NCI-H460) [µM] | GI50 (786-0) [µM] | GI50 (PC-3) [µM] | GI50 (HT-29) [µM] | GI50 (K562) [µM] | Compound | TGI (U-251) [µM] | TGI (MCF7) [µM] | GI50 [2] [µM] | TGI [2] [µM] | TGI (NCI-H460) [µM] | TGI (786-0) [µM] | TGI (PC-3) [µM] | GI50 [3] [µM] | TGI [3] [µM] | TGI (HT-29) [µM] | TGI (K562) [µM] | GI50 at 48 h [4] [µM] | TGI (Vero) [µM] | further results
6 | 13.5 | 4.8 | 10.8 | 11.5 | 17.8 | 17.8 | 17.6 | CC1=CC[C@H](C(C)(C)NC(=S)N/N=C/c2cccs2)CC1 | 27.4 | 11.5 | 13.6 | 41 | 20.8 | 26.7 | 62.8 | 13.1 | 35.1 | 57.8 | > 100 | 10.1 | 13.4 | GI50 [1]: 2.6 µM; TGI [1]: 19 µM
7 | 0.003 | 0.005 | 0.1 | 0.02 | < 0.1 | 0.001 | 0.1 | CC(=O)O[C@H]1C(=O)[C@@]2(C)[C@H]([C@H](OC(=O)c3ccccc3)[C@]3(O)C[C@H](OC(=O)[C@H](O)[C@@H](NC(=O)c4ccccc4)c4ccccc4)C(C)=C1C3(C)C)[C@]1(OC(C)=O)CO[C@@H]1C[C@@H]2O [PACLITAXEL] | 0.1 | 0.4 | 0.04 | 0.4 | 0.08 | 0.8 | < 0.03 | 0.2 | < 0.03 | < 0.03 | 0.1 | 0.03 |  | GI50 [1]: 0.01 µM; TGI [1]: 0.5 µM
8 | 29.1 | 57.6 | > 100 | > 100 | > 100 | > 100 | 4 | CC1=CC[C@H](C(C)(C)N=C=S)CC1 | > 100 | > 100 | > 100 | > 100 | > 100 | > 100 | > 100 | > 100 | > 100 | > 100 | > 100 | > 100 | > 100 | 
9 | 7 | 8 | 50.8 | 21.7 | 62.6 | 29.9 | 83.4 | CC1=CC[C@H](C(C)(C)NC(=S)N/N=C(\C)c2ccc([N+](=O)[O-])cc2)CC1 | 29.3 | 77.5 | 9.9 | > 100 | 83.7 | > 100 | > 100 | 7.7 | 29.3 | > 100 | > 100 | 67.1 | > 100 | GI50 [1]: 7.2 µM; TGI [1]: 46.8 µM
10 | 7.9 | 8 | 1.4 | 9.2 | 0.6 | 7.9 | 5.4 | CC1=CC[C@H](C(C)(C)NC(=S)N/N=C/c2cccc(Cl)c2)CC1 | 35.8 | 61 | 67.5 | > 100 | 21.4 | 26.9 | 6.6 | 13.6 | 80.5 | 53 | > 100 | 14.8 | > 100 | GI50 [1]: 9 µM; TGI [1]: 39.8 µM
11 | 11.7 | 14.8 | > 100 | 12.9 | 0.3 | < 0.04 | 1.9 | COc1cc(/C=N/NC(=S)NC(C)(C)[C@H]2CC=C(C)CC2)ccc1O | 32.6 | 63.9 | 23.9 | > 100 | > 100 | 35.4 | 8.3 | 53.5 | > 100 | < 0.7 | 85.2 | 19.7 | 91.8 | GI50 [1]: 14.7 µM; TGI [1]: 42.3 µM
12 | 0.2 | 0.9 | 42 | > 100 | 44.5 | 60.1 | > 100 | CC1=CC[C@H](C(C)(C)NC(=S)NN)CC1 | 10.1 | 46.7 | 39.3 | > 100 | > 100 | > 100 | > 100 | 41.9 | > 100 | > 100 | > 100 | 49.5 | > 100 | 

Reference: ChEMBL document CHEMBL3232876, “Novel R-(+)-limonene-based thiosemicarbazones and their antitumor activity against human tumor cell lines” (Eur J Med Chem, 2014)
